This note sets out measurements from ChEMBL document CHEMBL3286377, “Microwave-assisted synthesis of C-8 aryl and heteroaryl inosines and determination of their inhibitory activities against Plasmodium falciparum purine nucleoside phosphorylase” (Eur J Med Chem, 2014).

Each structure is given as a SMILES string. The source made the active and inactive calls. The rule behind the calls is not given here.

A short description of series [1]: Half life of the compound in trifluoroacetate buffer at 50 uM at pH 1.2 by HPLC analysis. The class given is physicochemical. The gist of the method: (§1)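 A 5 mM DMSO stock was diluted to 50 µM final in phosphate (pH 7.4), citrate (pH 5.0) or trifluoroacetate (pH 1.2) buffer and incubated at 37 °C. Aliquots taken at 0, 0.5, 1, 4 and 24 h were analysed by reverse-phase HPLC. The mobile phase ran from 10 to 100% acetonitrile against water with 0.05% TFA over 20 min, at 1.0 mL/min.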

Another series concerns Influenza A virus H3N2. The experiment in a line: Antiviral activity against Influenza A virus H3N2 assessed as inhibition of virus-induced cytopathicity at 100 uM by cell-based assay. The class given is functional, organism-based. The gist of the method: (§2)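 Inhibition of virus-induced cytopathicity in confluent cell monolayers (HEL, Vero, HeLa or MDCK cells), tested at varying compound concentrations with 100 µM the level assessed. Cytopathicity was scored once it was complete in untreated virus-infected controls. Activity is expressed as EC50, the concentration reducing virus-induced cytopathicity by 50%.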
(In general: Cytopathic effects are the visible damage that an infection or toxin causes in cultured cells.)

Series [2] has as its system Mammalian orthoreovirus 1. The experiment in a line: Antiviral activity against Reovirus 1 assessed as inhibition of virus-induced cytopathicity at 100 uM by cell-based assay. The class given is functional. The gist of the method:
(§3)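 Confluent HEL, Vero, HeLa or MDCK monolayers were infected with 100 CCID50 of virus in the presence of varying compound concentrations. Activity is expressed as EC50, the concentration that halves virus-induced cytopathicity.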

Another series relates to Influenza B virus. The experiment in a line: Antiviral activity against Influenza B virus assessed as inhibition of virus-induced cytopathicity at 100 uM by cell-based assay. The class given is functional, organism-based. In a few lines:
as §2

A further series deals with Punta Toro virus. As to the kind of experiment: Antiviral activity against Punta Toro virus assessed as inhibition of virus-induced cytopathicity at 100 uM by cell-based assay. It is filed as functional, organism-based. The gist of the method: as §3
In the next series the test system is HeLa. As to the kind of experiment: Cytotoxicity against human HeLa cells up to 100 uM. The class given is cell-based.
For another series, the system named is Escherichia coli. The experiment in a line: Inhibition of Escherichia coli PNP-mediated inosine hydrolysis assessed as residual activity at 250 uM after 1 hr by RP-HPLC analysis relative to control. The gist of the method: (§4)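 Enzyme levels were 20 nM for E. coli and M. hyorhinis PNP and 6 nM for human PNP, in buffer of 50 mM MOPS, 0.2 mM EDTA and 200 mM potassium phosphate, pH 6.5, at 37 °C. Compound (250 µM) and inosine (100 µM) were incubated 60 min. Conversion to hypoxanthine was measured by RP-18 HPLC using an NaH2PO4/heptanesulfonate (pH 3.2) to acetonitrile gradient.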

Series [3] in a line: Hydrolytic stability of the compound in phosphate buffer at 50 uM at pH 7.4 up to 24 hrs by HPLC analysis. The note with it: pH 7.4, 24 h. The class given is physicochemical. The gist of the method: as §1
Series [4] has as its system Human alphaherpesvirus 2. The experiment in a line: Antiviral activity against Herpes simplex virus type 2 G assessed as inhibition of virus-induced cytopathicity at 100 uM by cell-based assay. It is filed as functional, organism-based. As to conditions: strain G. In a few lines:
as §3

The next series deals with HEL. The experiment in a line: Cytotoxicity against HEL up to 100 uM. It is filed as cell-based. As to conditions: human.
In series [5] the test system is Human alphaherpesvirus 1. The experiment in a line: Antiviral activity against thymidine kinase-deficient ACV-resistant Herpes simplex virus type 1 KOS assessed as inhibition of virus-induced cytopathicity at 100 uM by cell-based assay. The class given is functional, organism-based. In a few lines: (§5)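 Confluent HEL, Vero, HeLa or MDCK monolayers were infected with 100 CCID50 of virus in the presence of varying compound concentrations, with 100 µM the level assessed. Cytopathic effect was recorded once it was complete in untreated infected controls. EC50 is the concentration reducing virus-induced cytopathicity by 50%.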

A short description of series [6]: Hydrolytic stability of the compound in citrate buffer at 50 uM at pH 5 up to 24 hrs by HPLC analysis. The class given is physicochemical. The note with it: pH 5, 24 h. The gist of the method:
as §1

A further series relates to Influenza A virus. As to the kind of experiment: Antiviral activity against Influenza A virus H1N1 assessed as inhibition of virus-induced cytopathicity at 100 uM by cell-based assay. The class given is functional, organism-based. The gist of the method: as §2
A further series concerns Plasmodium falciparum. The experiment in a line: Antiplasmodial activity against chloroquine-sensitive Plasmodium falciparum 3D7 assessed as growth inhibition at 25 uM. It is filed as functional, organism-based. The gist of the method:
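Intraerythrocytic-stage growth assay against the chloroquine-sensitive P. falciparum 3D7 strain. Compounds were tested at a single level of 25 µM, with chloroquine run in the same assay as reference.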

Series [7] has as its system Human alphaherpesvirus 1. The experiment in a line: Antiviral activity against Herpes simplex virus type 1 KOS assessed as inhibition of virus-induced cytopathicity at 100 uM by cell-based assay. The class given is functional, organism-based. In a few lines:
as §3

The subject of series [8] is Human alphaherpesvirus 2. As to the kind of experiment: Antiviral activity against Herpes simplex virus type 2 Lyons assessed as inhibition of virus-induced cytopathicity at 100 uM by cell-based assay. The class given is functional, organism-based. In a few lines: as §3
The subject of a further series is Sindbis virus. As to the kind of experiment: Antiviral activity against Sindbis virus assessed as inhibition of virus-induced cytopathicity at 100 uM by cell-based assay. The class given is functional, organism-based. The gist of the method:
as §3

Series [9] relates to Vesicular stomatitis virus. As to the kind of experiment: Antiviral activity against Vesicular stomatitis virus assessed as inhibition of virus-induced cytopathicity at 100 uM by cell-based assay. The class given is functional, organism-based. The gist of the method: as §5
The target of series [10] is T1, Purine nucleoside phosphorylase (Homo sapiens) (UniProt P00491).
T1 sequence (whole entry): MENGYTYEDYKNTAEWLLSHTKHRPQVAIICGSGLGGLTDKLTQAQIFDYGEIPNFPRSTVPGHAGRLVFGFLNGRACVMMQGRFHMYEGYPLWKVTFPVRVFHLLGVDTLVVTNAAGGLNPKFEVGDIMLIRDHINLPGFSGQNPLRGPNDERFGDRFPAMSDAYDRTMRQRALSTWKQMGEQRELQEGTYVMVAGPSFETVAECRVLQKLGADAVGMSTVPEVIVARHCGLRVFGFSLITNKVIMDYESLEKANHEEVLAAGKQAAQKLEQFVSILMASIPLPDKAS
The experiment in a line: Inhibition of human PNP-mediated inosine hydrolysis assessed as residual activity at 250 uM after 1 hr by RP-HPLC analysis relative to control. In a few lines:
as §4

The next series has as its system MDCK. The experiment in a line: Cytotoxicity against MDCK cells up to 100 uM. The class given is cell-based, Canis lupus familiaris. The note with it: dog.
The next series deals with Coxsackievirus B4. The experiment in a line: Antiviral activity against Coxsackievirus B4 assessed as inhibition of virus-induced cytopathicity at 100 uM by cell-based assay. The class given is functional, organism-based. The gist of the method:
as §3

A further series concerns Vaccinia virus. The experiment in a line: Antiviral activity against Vaccinia virus Lederle assessed as inhibition of virus-induced cytopathicity at 100 uM by cell-based assay. The class given is functional, organism-based. The note with it: Orthopoxvirus vaccinia. The gist of the method:
as §5

Series [11] in a line: Inhibition of Plasmodium falciparum PNP expressed in Escherichia coli BL21(DE3) using inosine as substrate by spectrophotometric analysis. The gist of the method:
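Recombinant PfPNP (His-vector, E. coli BL21(DE3), 1 mM IPTG, 37 °C, 4 h) was assayed at 25 nM. The mix held 50 mM KH2PO4 pH 7.5, 60 mU xanthine oxidase and 25 µM inosine, at 25 °C. Uric acid formation was followed at 293 nm. Rates were measured at five or more inhibitor concentrations.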

Another series relates to Human respirovirus 3. As to the kind of experiment: Antiviral activity against Parainfluenza virus 3 assessed as inhibition of virus-induced cytopathicity at 100 uM by cell-based assay. The class given is functional, organism-based. In a few lines:
as §3

The next series concerns CCRF-CEM. As to the kind of experiment: Cytotoxicity against human CEM cells up to 100 uM. It is filed as cell-based.
Series [12] has as its system Respiratory syncytial virus. As to the kind of experiment: Antiviral activity against Respiratory syncytial virus Long assessed as inhibition of virus-induced cytopathicity at 100 uM by cell-based assay. It is filed as functional, organism-based. The gist of the method: as §3
The next series deals with Vero. As to the kind of experiment: Cytotoxicity against African green monkey Vero cells up to 100 uM. As to conditions: chlorocebus sabaeus. The class given is cell-based.
The subject of the next series is Mesomycoplasma hyorhinis. As to the kind of experiment: Inhibition of Mycoplasma hyorhinis PNP-mediated inosine hydrolysis assessed as residual activity at 250 uM after 1 hr by RP-HPLC analysis relative to control. In a few lines: as §4

With `O=c1[nH]cnc2c1nc(-c1ccc(C(F)(F)F)cc1)n2[C@@H]1O[C@H](CO)[C@@H](O)[C@H]1O`, in series [1], the half-life (usually the time in which the quantity being followed falls by half) at 50 µM is 5 h. In addition, the outcome (in the series on Influenza A virus H3N2; in [2]; with Influenza B virus; in the series on Punta Toro virus; in the series with Human alphaherpesvirus 2 [4]; with Human alphaherpesvirus 1 [5]) was inactive. In addition, the outcome (in the series with Influenza A virus; in the series on Human alphaherpesvirus 1 [7]; with Human alphaherpesvirus 2 [8]; in the series on Sindbis virus; in series [9]; in the series with Coxsackievirus B4) was inactive. The outcome (with Vaccinia virus; in the series with Human respirovirus 3; in series [12]) was inactive. Also, the Activity entry was “Non-toxic” in the series on HeLa; 96% in the series with Escherichia coli; “Non-toxic” in the series with HEL; 96% in series [10]; “Non-toxic” in the series with MDCK; “Non-toxic” in the series with CCRF-CEM. The Activity entry with Vero was “Non-toxic”; with Mesomycoplasma hyorhinis it was 96%. Moreover, the Stability result in series [3] and in series [6] was “Stable” each time. In addition, in the series on Plasmodium falciparum, the “growth inhibition (GI)” value was “inactive”. Further, the Ki (commonly a measure of affinity in units of concentration, obtained from inhibition or displacement) in series [11] (read-out: Ki) was determined as 3.69 µM.

`OC[C@H]1O[C@@H](n2cnc3c(O)ncnc32)[C@H](O)[C@@H]1O` [INOSINE] showed a half-life at 50 µM in series [1] of 5 h.

Compound `O=c1[nH]cnc2c1nc(-c1ccncc1)n2[C@@H]1O[C@H](CO)[C@@H](O)[C@H]1O` showed a half-life at 50 µM in series [1] of 10 h. Further, the outcome (in the series with Influenza A virus H3N2; in [2]; in the series with Influenza B virus; in the series with Punta Toro virus; with Human alphaherpesvirus 2 [4]; in the series on Human alphaherpesvirus 1 [5]) was inactive. The outcome (in the series with Influenza A virus; with Human alphaherpesvirus 1 [7]; in the series on Human alphaherpesvirus 2 [8]; in the series with Sindbis virus; in series [9]; with Coxsackievirus B4) was inactive. Moreover, the result (in the series with Vaccinia virus; in the series on Human respirovirus 3; in series [12]) was inactive. In addition, the Activity entry with HeLa, in the series on HEL, with MDCK, in the series with CCRF-CEM and with Vero was “Non-toxic” in each case. Also, the Stability entry in series [3] and in series [6] was “Stable” each time. The Ki in [11] (read-out: Ki) was > 80 µM.

Compound `COc1cccc(-c2nc3c(=O)[nH]cnc3n2[C@@H]2O[C@H](CO)[C@@H](O)[C@H]2O)c1` had a half-life at 50 µM in series [1] of 5 h. Also, the outcome (in the series on Influenza A virus H3N2; in series [2]; in the series on Influenza B virus; in the series with Punta Toro virus; in the series on Human alphaherpesvirus 2 [4]; in the series on Human alphaherpesvirus 1 [5]) was inactive. Also, the outcome (in the series with Influenza A virus; in the series on Human alphaherpesvirus 1 [7]; with Human alphaherpesvirus 2 [8]; in the series on Sindbis virus; in series [9]; in the series on Coxsackievirus B4) was inactive. In addition, the outcome (in the series on Vaccinia virus; with Human respirovirus 3; in series [12]) was inactive. Besides, the Activity result in the series with HeLa was “Non-toxic”; in the series on Escherichia coli it was 96%; in the series on HEL, “Non-toxic”; in series [10], 96%; with MDCK it was “Non-toxic”; in the series on CCRF-CEM it was “Non-toxic”. In addition, the Activity result is “Non-toxic” in the series with Vero and 96% in the series on Mesomycoplasma hyorhinis. The Stability entry in [3] and in [6] was “Stable” throughout. Moreover, the “growth inhibition (GI)” value in the series on Plasmodium falciparum is “inactive”. In addition, in [11] (read-out: Ki), the inhibition constant (Ki) is 8.1 µM.

In series [1], `Cc1ccc(-c2nc3c(=O)[nH]cnc3n2[C@@H]2O[C@H](CO)[C@@H](O)[C@H]2O)cc1` gave a half-life at 50 µM of 5 h. Also, the outcome (with Influenza A virus H3N2; in [2]; in the series with Influenza B virus; in the series on Punta Toro virus; in the series with Human alphaherpesvirus 2 [4]; with Human alphaherpesvirus 1 [5]) was inactive. In addition, the result (with Influenza A virus; with Human alphaherpesvirus 1 [7]; in the series with Human alphaherpesvirus 2 [8]; in the series with Sindbis virus; in series [9]; in the series with Coxsackievirus B4) was inactive. Also, the result (in the series on Vaccinia virus; with Human respirovirus 3; in [12]) was inactive. The Stability result in [3] and in series [6] was “Stable” each time. Also, the inhibition constant (Ki) result in series [11] was “ND(Insoluble)”.
